Measurements taken from ChEMBL document CHEMBL5154713, “Illuminating a Dark Kinase: Structure-Guided Design, Synthesis, and Evaluation of a Potent Nek1 Inhibitor and Its Effects on the Embryonic Zebrafish Pronephros” (J Med Chem, 2022).

What was measured:
[1] = target: T1, Serine/threonine-protein kinase Nek1 (Homo sapiens, UniProt Q96PY6); assay: Inhibition of human recombinant NEK1 (1 to 505 residues) using RLGRDKYKTLRQIRQ as substrate incubated for 40 mins in presence of [gamma-33P]-ATP by radiometric scintillation counting assay
T1 sequence (Q96PY6 whole entry): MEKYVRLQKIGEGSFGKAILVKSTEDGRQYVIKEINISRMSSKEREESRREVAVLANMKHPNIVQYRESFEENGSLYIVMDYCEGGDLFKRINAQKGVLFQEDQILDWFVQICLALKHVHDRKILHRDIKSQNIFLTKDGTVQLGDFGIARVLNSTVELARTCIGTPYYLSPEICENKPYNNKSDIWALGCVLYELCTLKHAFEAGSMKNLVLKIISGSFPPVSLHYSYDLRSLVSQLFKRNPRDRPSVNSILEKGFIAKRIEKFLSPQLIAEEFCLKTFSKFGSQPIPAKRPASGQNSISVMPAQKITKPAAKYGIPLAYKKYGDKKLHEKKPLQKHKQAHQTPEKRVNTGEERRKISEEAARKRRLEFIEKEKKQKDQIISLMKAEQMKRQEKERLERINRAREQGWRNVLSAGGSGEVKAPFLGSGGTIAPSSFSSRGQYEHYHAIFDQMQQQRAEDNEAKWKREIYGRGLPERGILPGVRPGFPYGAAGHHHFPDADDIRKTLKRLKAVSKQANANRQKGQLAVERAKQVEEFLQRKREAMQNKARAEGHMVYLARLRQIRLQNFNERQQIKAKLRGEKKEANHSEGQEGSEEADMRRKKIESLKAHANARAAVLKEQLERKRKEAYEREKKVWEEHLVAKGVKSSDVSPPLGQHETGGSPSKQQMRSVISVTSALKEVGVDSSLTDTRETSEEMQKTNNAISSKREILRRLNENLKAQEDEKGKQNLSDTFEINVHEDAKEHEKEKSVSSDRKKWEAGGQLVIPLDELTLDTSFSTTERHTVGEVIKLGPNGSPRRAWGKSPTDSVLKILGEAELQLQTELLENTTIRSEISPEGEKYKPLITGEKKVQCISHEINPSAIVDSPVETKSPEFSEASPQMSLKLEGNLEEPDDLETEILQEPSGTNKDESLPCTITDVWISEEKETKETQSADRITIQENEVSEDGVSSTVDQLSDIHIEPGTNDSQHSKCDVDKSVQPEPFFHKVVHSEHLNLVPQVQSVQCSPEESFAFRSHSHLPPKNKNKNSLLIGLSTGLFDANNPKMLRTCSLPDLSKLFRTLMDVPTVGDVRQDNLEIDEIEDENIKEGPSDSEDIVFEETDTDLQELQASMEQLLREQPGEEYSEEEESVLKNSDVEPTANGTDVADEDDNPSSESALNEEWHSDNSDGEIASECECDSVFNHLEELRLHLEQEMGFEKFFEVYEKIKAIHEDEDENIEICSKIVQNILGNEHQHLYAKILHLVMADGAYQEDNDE
Outline: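 Eurofins IC50Profiler radiometric assay on recombinant human Nek1 (1−505), ATP at 10 μM or 90 μM (near Km). Nine concentrations at half-log steps from 10 μM to 1 nM, with vehicle controls. IC50 and 95% CI obtained by four-parameter nonlinear regression. Mean of two independent experiments.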

[2] = target: RAC-alpha serine/threonine-protein kinase (Homo sapiens) (UniProt P31749); assay: Inhibition of human full length Akt1 assessed as residual activity at 1 uM using GRPRTSSFAEGKK as substrate incubated for 40 mins in presence of [gamma 33P]-ATP based radiometric scintillation counting assay relative to control
Outline: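 Commercial radiometric panel of 50 kinases. Each recombinant human kinase was tested at a single compound concentration of 1 μM. ATP was set within 15 μM of the apparent Km for ATP for each kinase. Residual activity is relative to control and is the mean of two independent experiments.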

Chain of RAC-alpha serine/threonine-protein kinase (Homo sapiens) (P31749 whole entry): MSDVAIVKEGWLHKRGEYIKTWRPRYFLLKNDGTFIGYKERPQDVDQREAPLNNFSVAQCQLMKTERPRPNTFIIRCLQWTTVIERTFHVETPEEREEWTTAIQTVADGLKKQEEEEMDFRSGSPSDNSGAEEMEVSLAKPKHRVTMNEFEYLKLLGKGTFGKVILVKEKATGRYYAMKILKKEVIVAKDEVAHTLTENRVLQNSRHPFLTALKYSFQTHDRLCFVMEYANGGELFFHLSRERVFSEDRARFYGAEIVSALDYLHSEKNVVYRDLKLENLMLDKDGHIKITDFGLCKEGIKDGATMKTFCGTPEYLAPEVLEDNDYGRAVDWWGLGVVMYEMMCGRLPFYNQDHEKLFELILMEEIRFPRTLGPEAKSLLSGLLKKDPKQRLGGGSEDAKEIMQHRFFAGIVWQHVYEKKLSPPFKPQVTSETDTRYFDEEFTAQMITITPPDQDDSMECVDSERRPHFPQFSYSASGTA

O=S(=O)(N[C@@H](CO)Cc1c[nH]c2ccccc12)c1ccc(-c2ccnc3[nH]ccc23)cc1
IC50 [1]: 330 nM
Activity [2]: > 75%
